Assay results as given in article PMC6376552 (Antiviral Chemistry & Chemotherapy, 2019).
Where two headings read alike, the source gives them in different places.

Key:
Format in all cases: cell-based
HIV-1 (IIIB strain) = assay: MT-4 antiviral cytoprotection assay, five-day multi-cycle, wild type HIV-1; conditions: for anti-HIV activity in words / SI (selectivity index): wild type; for anti-HIV activity in words: MT-4 cells; for SI (selectivity index): CC50/EC50 ratio, MT-4
Outline: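 MT-4 cells were pre-infected with a fresh 1:250 dilution of concentrated HIV-1 IIIB stock, or mock-infected for cytotoxicity. Test compound was serially diluted 1:3 in DMSO, then 200-fold into RPMI with 10% FBS and 1% P/S. Controls were no-drug and 5 µM AZT. After 5 days at 37°C, viability was read by CellTiter-Glo luminescence. EC50/CC50 were taken as 50% signal decrease from sigmoidal fits; SI = CC50/EC50.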

MT-4 cells = assay: MT-4 cytotoxicity assay; conditions: MT-4 cell line, n = 3
MT-4 cytotoxicity assay = conditions: human, MT-4 cells (mock-infected), CC50, MT-4 cell line, n = 3
[1] = system: HIV-1 encoding RT mutation K103N; assay: MT-4 antiviral assay against HIV-1 encoding RT mutation K103N; conditions: Human immunodeficiency virus 1, MT4, read-out: EC50 K103N
[2] = system: HIV-1 encoding RT mutation Y181C; assay: MT-4 antiviral assay against HIV-1 encoding RT mutation Y181C; conditions: Human immunodeficiency virus 1, MT4, read-out: EC50 Y181C
[3] = Human immunodeficiency virus 1, IIIB, MT4, read-out: EC50 w.t.

Molecule	EC50 (HIV-1 (IIIB strain); read-out: EC50 w.t., MT-4 cell line, HIV-1 IIIB wild type, n = 3)	anti-HIV activity in words (HIV-1 (IIIB strain))	CC50 (MT-4 cells)	SI (selectivity index) (HIV-1 (IIIB strain))	EC50 (HIV-1 (IIIB strain); [3])	CC50 at 5 days (MT-4 cytotoxicity assay)	EC50 [1]	EC50 [2]
4-((4-amino-6–(2,6-difluoro-4-methoxybenzoyl)pyrimidin-2-yl)amino)benzonitrile [Compound 15]	2200 nM	micromolar range	7700 nM	–	–	–	–	–
COc1cc(F)c(C(=O)c2nc(N)cc(Nc3ccc(C#N)cc3)n2)c(F)c1 [Compound 11, 4-((6-amino-2–(2,6-difluoro-4-methoxybenzoyl)pyrimidin-4-yl)amino)benzonitrile]	–	micromolar range	–	7.14	874 nM	6240 nM	–	–
N#Cc1ccc(Nc2cc(N)nc(C(=O)c3c(F)cc(F)cc3F)n2)cc1 [Compound 12, 4-((6-amino-2–(2,4,6-trifluorobenzoyl)pyrimidin-4-yl)amino)benzonitrile]	–	micromolar range	–	24.3	1730 nM	42000 nM	–	–
COc1cc(F)c(C(=O)c2cc(N)nc(Nc3ccc(C#N)cc3)n2)c(F)c1 [Compound 13, 4-((4-amino-6–(2,6-difluoro-4-methoxybenzoyl)pyrimidin-2-yl)amino)benzonitrile]	–	low nanomolar activities	–	4900	4 nM	19600 nM	226 nM	797 nM
N#Cc1ccc(Nc2nc(N)cc(C(=O)c3c(F)cc(F)cc3F)n2)cc1 [Compound 14, 4-((4-amino-6–(2,4,6-trifluorobenzoyl)pyrimidin-2-yl)amino)benzonitrile]	–	low nanomolar activities	–	935	26 nM	24300 nM	1700 nM	3900 nM
N#Cc1ccc(Nc2cc(C(=O)c3c(F)cc(F)cc3F)nc(N)n2)cc1 [Compound 16, 4-((2-amino-6–(2,4,6-trifluorobenzoyl)pyrimidin-4-yl)amino)benzonitrile]	–	micromolar range	–	0.025	40000 nM	981 nM	–	–
Cc1cc(C(=O)c2c(F)cc(F)cc2F)nc(Nc2ccc(C#N)cc2)n1 [Compound 18, 4-((4-methyl-6–(2,4,6-trifluorobenzoyl)pyrimidin-2-yl)amino)benzonitrile]	–	–	–	–	160 nM	57100 nM	–	–
COc1cc(C(=O)c2c(F)cc(F)cc2F)nc(Nc2ccc(C#N)cc2)n1 [Compound 22, 4-((4-methoxy-6–(2,4,6-trifluorobenzoyl)pyrimidin-2-yl)amino)benzonitrile]	–	–	–	19.4	473 nM	9160 nM	–	–
COc1cc(F)c(Oc2cc(Cl)nc(Nc3ccc(C#N)cc3)n2)c(F)c1 [Compound 27, 4-((4-chloro-6–(2,6-difluoro-4-methoxyphenoxy)pyrimidin-2-yl)amino)benzonitrile]	–	–	–	847	19 nM	16100 nM	413 nM	1640 nM
N#Cc1ccc(Nc2nc(Cl)cc(Oc3c(F)cc(F)cc3F)n2)cc1 [Compound 28, 4-((4-chloro-6–(2,4,6-trifluorophenoxy)pyrimidin-2-yl)amino)benzonitrile]	–	–	–	264	53 nM	14000 nM	657 nM	2530 nM
COc1cc(F)c(Nc2cc(Cl)nc(Nc3ccc(C#N)cc3)n2)c(F)c1 [Compound 29, 4-((4-chloro-6-((2,6-difluoro-4-methoxyphenyl)amino)pyrimidin-2-yl)amino)benzonitrile]	–	–	–	2667	6 nM	16000 nM	204 nM	651 nM
N#Cc1ccc(Nc2nc(Cl)cc(Nc3c(F)cc(F)cc3F)n2)cc1 [Compound 30, 4-((4-chloro-6-((2,4,6-trifluorophenyl)amino)pyrimidin-2-yl)amino)benzonitrile]	–	–	–	378	27 nM	10200 nM	1020 nM	2000 nM
COc1cc(F)c(Oc2cc(OC)nc(Nc3ccc(C#N)cc3)n2)c(F)c1 [Compound 31, 4-((4–(2,6-difluoro-4-methoxyphenoxy)-6-methoxypyrimidin-2-yl)amino)benzonitrile]	–	–	–	832	19 nM	15800 nM	444 nM	4370 nM
COc1cc(Oc2c(F)cc(F)cc2F)nc(Nc2ccc(C#N)cc2)n1 [Compound 32, 4-((4-methoxy-6–(2,4,6-trifluorophenoxy)pyrimidin-2-yl)amino)benzonitrile]	–	–	–	926	54 nM	50000 nM	560 nM	7700 nM
COc1cc(F)c(Nc2cc(OC)nc(Nc3ccc(C#N)cc3)n2)c(F)c1 [Compound 33, 4-((4-((2,6-difluoro-4-methoxyphenyl)amino)-6-methoxypyrimidin-2-yl)amino)benzonitrile]	–	–	–	5571	7 nM	39000 nM	–	–
COc1cc(Nc2c(F)cc(F)cc2F)nc(Nc2ccc(C#N)cc2)n1 [Compound 34, 4-((4-methoxy-6-((2,4,6-trifluorophenyl)amino)pyrimidin-2-yl)amino)benzonitrile]	–	–	–	454	22 nM	9990 nM	1210 nM	2020 nM
COc1cc(F)c(Oc2cc(N)nc(Nc3ccc(C#N)cc3)n2)c(F)c1 [Compound 35, 4-((4-amino-6–(2,6-difluoro-4-methoxyphenoxy)pyrimidin-2-yl)amino)benzonitrile]	–	–	–	10,850	2 nM	21700 nM	36 nM	637 nM
N#Cc1ccc(Nc2nc(N)cc(Oc3c(F)cc(F)cc3F)n2)cc1 [Compound 36, 4-((4-amino-6–(2,4,6-trifluorophenoxy)pyrimidin-2-yl)amino)benzonitrile]	–	–	–	293	67 nM	19600 nM	67 nM	6660 nM
COc1cc(F)c(Nc2cc(N)nc(Nc3ccc(C#N)cc3)n2)c(F)c1 [Compound 37, 4-((4-amino-6-((2,6-difluoro-4-methoxyphenyl)amino)pyrimidin-2-yl)amino)benzonitrile]	–	–	–	5733	3 nM	17200 nM	62 nM	437 nM
N#Cc1ccc(Nc2nc(N)cc(Nc3c(F)cc(F)cc3F)n2)cc1 [Compound 38, 4-((4-amino-6-((2,4,6-trifluorophenyl)amino)pyrimidin-2-yl)amino)benzonitrile]	–	–	–	1289	27 nM	34800 nM	1650 nM	13700 nM
O=C1Nc2ccc(Cl)cc2[C@@](C#CC2CC2)(C(F)(F)F)O1 [EFV, efavirenz, reference compound]	–	–	–	–	–	20600 nM	101 nM	5 nM
Cc1cc(C#N)cc(C)c1Oc1nc(Nc2ccc(C#N)cc2)nc(N)c1Br [ETR, etravirine, reference compound]	–	–	–	2940	2 nM	5880 nM	2 nM	12 nM
